The text below walks through data of ChEMBL document CHEMBL4699421 (RSC Med Chem, 2020).

Data set [1] in a line: Cytotoxicity against human U2OS cells assessed as reduction in cell viability incubated for 72 hrs by MTT assay. It is filed as cell-based. An outline of the steps: (§1)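 Cells seeded at 5 × 10^4 cells per mL and grown 48 h (LLC-MK2 in RPMI; U2OS in high glucose DMEM). MTT 2.0 mg/mL added for 4 h, formazan dissolved in DMSO, read at 570 nm. CC50 from percent reduction versus untreated control.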
On the technique in general: Tetrazolium dyes change colour on reduction, which living cells bring about.

A short description of data set [2]: Selectivity index, ratio of CC50 for human U2OS cells assessed as reduction in cell viability incubated for 72 hrs by MTT assay to EC50 for Trypanosoma cruzi […]. The format is toxicity, cell-based. The settings on record: read-out: Ratio CC50/EC50.
Data set [3] concerns Trypanosoma cruzi. Nature of the data set: Trypanocidal activity against Trypanosoma cruzi Y intracellular amastigote form infected in human U2OS cells.
Data set [4] is described as follows: Selectivity index, ratio of CC50 for monkey LLC-MK2 cells assessed as reduction in cell viability incubated for 72 hrs by MTT assay to EC50 for Trypanosoma cruzi Tulahuen LacZ intracellular amastigote form infected in monkey LLC-MK2 cells incubated for 72 hrs by chlorophenol red beta-D-galactopyranoside substrate based spectrophotometric assay. It is filed as toxicity. The settings on record: read-out: Ratio CC50/EC50.

The test system of data set [5] is Trypanosoma cruzi. In words: Trypanocidal activity against Trypanosoma cruzi Tulahuen LacZ intracellular amastigote form infected in monkey LLC-MK2 cells incubated for 72 hrs by chlorophenol red beta-D-galactopyranoside substrate based spectrophotometric assay. The settings on record: LLC-MK2, 72 h. It is filed as functional, organism-based. An outline of the steps:
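LLC-MK2 at 5 × 10^4 cells per mL infected with Tulahuen LacZ trypomastigotes at 5 × 10^5 per mL, 24 h at 37 °C, 5% CO2. Extracellular parasites washed off. Compounds 1.95–250 µM (DMSO) added for 72 h. […] Benznidazole as positive control, DMSO as negative.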

Data set [6] in a line: Cytotoxicity against monkey LLC-MK2 cells assessed as reduction in cell viability incubated for 72 hrs by MTT assay. It is filed as cell-based, Macaca mulatta. The settings on record: rhesus monkey. In short, it runs like this: as §1
A further data set has as its target Cruzipain (Trypanosoma cruzi, UniProt P25779). Nature of the data set: Covalent inhibition of Trypanosoma cruzi cruzipain using Z-Phe-Arg-7-amidomethylcoumarin as substrate measured after 5 mins by fluorometric analysis. In short, it runs like this:
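Recombinant cruzain catalytic domain (no C-terminal extension), 0.15 nM, activated 20 min in 100 mM acetate pH 5.5, 300 mM NaCl, 5 mM DTT, then 2 min with inhibitor. Assay buffer adds 5% DMSO and 0.01% Triton X-100. Z-FR-AMC hydrolysis read at 355/460 nm, 37 °C, over 5 min. Wells checked for precipitation and background fluorescence.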

Data set [7] can be described thus: L-Cysteine reactivity in pH 7.4 phosphate buffer assessed as decay constant. The format is physicochemical. An outline of the steps:
(§2)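 HPLC reactivity at 37 °C in 0.05 M phosphate pH 7.4 with 1.0 mM EDTA and 5% acetonitrile, thiol glutathione or cysteine. Inhibitor solution 2.5 mM (stock). Aliquots injected over time on a 5–100% acetonitrile/water gradient with PDA detection 210–400 nm. Half-life and K from a one-phase decay fit, pseudo-first-order. Thiol-free control run for stability. Halved-concentration runs also reported.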

Data set [8] can be described thus: L-Cysteine reactivity in pH 7.4 phosphate buffer assessed as decay constant at 1.25 mM. It is filed as physicochemical. The settings on record: pH 7.4, 1250 µM. In short, it runs like this:
as §2

Data set [9] in a line: Glutathione reactivity in pH 7.4 phosphate buffer assessed decay constant at 1.25 mM. The format is physicochemical. As to conditions: pH 7.4, 1250 µM. In short, it runs like this:
as §2

A short description of data set [10]: Glutathione reactivity in pH 7.4 phosphate buffer assessed as half life at 2.5 mM by HPLC analysis. It is filed as physicochemical. The settings on record: phosphate buffer with glutathione. An outline of the steps:
as §2

The nature of data set [11]: L-Cysteine reactivity in pH 7.4 phosphate buffer assessed as half life at 2.5 mM by HPLC analysis. It is filed as physicochemical. As to conditions: phosphate buffer with L-cysteine. In short, it runs like this:
as §2

Data set [12] is described as follows: Glutathione reactivity in pH 7.4 phosphate buffer assessed as decay constant. It is filed as physicochemical. In short, it runs like this: as §2
The subject of data set [13] is Trypanosoma cruzi. In words: Trypanocidal activity against Trypanosoma cruzi […] relative to benznidazole. The format is functional.

Where a SMILES comes first, the peptide text is derived from it. [ ]: non-standard residue; d: D form. The star is where a group is joined. Cbz = O=C(OCc1ccccc1)*; Ac3c = NC1(C(=O)O)CC1

For orientation: CC50 means the concentration that lowers cell viability or growth by half. A word on the EC50: it is the concentration that produces a half-maximal response. As usually defined, the half-life is the time needed for the level to fall by half in the phase considered.

Sequence of Cruzipain (P25779 whole entry, the tested form may be a part): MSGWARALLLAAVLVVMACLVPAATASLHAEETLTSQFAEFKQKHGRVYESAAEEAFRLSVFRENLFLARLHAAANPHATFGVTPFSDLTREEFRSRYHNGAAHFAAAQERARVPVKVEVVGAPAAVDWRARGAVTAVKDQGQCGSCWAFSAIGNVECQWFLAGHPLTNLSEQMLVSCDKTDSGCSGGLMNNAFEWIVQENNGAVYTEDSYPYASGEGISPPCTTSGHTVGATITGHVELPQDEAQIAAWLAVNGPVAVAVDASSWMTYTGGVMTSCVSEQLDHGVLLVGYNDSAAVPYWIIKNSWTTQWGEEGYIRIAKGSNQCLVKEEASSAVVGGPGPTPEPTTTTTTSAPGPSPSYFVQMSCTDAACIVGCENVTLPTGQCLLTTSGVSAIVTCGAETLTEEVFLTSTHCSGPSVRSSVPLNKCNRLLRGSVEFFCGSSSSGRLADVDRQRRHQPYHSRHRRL

As for `O=C(N[C@@H](Cc1ccccc1)C(=O)Nc1cnoc1)OCc1ccccc1`, the CC50 at 72 h in data set [1] and in data set [6] was greater than 100 µM each time. Further, the selectivity ratio at 72 h in [2] was greater than 19.6; in data set [4] it was greater than 3.9. In addition, the results for the EC50 in the data set with Trypanosoma cruzi [3] and with Trypanosoma cruzi [5] were 5.1 µM and 25.8 µM, respectively.
As for `O=C(N[C@@H](Cc1ccccc1)C(=O)NC/C=N/O)OCc1ccccc1`, the CC50 at 72 h in [1] is greater than 100 µM. In the data set on Trypanosoma cruzi [3], the EC50 was greater than 100 µM. Besides, the Ki at Cruzipain is 10 µM.
For `N#CC1(NC(=O)[C@H](Cc2ccccc2)NC(=O)c2ccccc2)CC1`, in [7], the K is 0.436 10^-2/min. Also, the EC50 with Trypanosoma cruzi [5] is greater than 100 µM.
The corresponding values for `N#CCNC(=O)[C@H](Cc1ccccc1)NC(=O)c1ccccc1` are 9.33 10^-2/min and greater than 100 µM.
In the case of `N#CC1(NC(=O)[C@H](Cc2ccccc2)NC(=O)OCc2ccccc2)CC1`, the CC50 at 72 h in data set [1] was 6 µM; in data set [6] it was greater than 100 µM. In addition, the selectivity ratio at 72 h in [2] was 4.4. For the same compound, the EC50 in the data set on Trypanosoma cruzi [3] is 1 µM; in the data set with Trypanosoma cruzi [5] it was greater than 100 µM.
As for `Cc1coc(NC(=O)[C@H](Cc2ccccc2)NC(=O)OCc2ccccc2)n1`, in the data set with Trypanosoma cruzi [5], the half-maximal effective concentration (EC50) is greater than 100 µM. Besides, the CC50 at 72 h in [6] was greater than 100 µM.
With `CNC(=O)/C=C/C1(NC(=O)[C@H](Cc2ccccc2)NC(=O)OCc2ccccc2)CC1`, the CC50 at 72 h in data set [1] was greater than 100 µM. In data set [2], the selectivity ratio at 72 h is greater than 8.2. In the data set on Trypanosoma cruzi [3], this compound showed an EC50 of 12.1 µM.
For `CC(C)C[C@H](NC(=O)c1cc(C(C)(C)C)nn1C)C(=O)N(C)N(C)C#N`, the EC50 with Trypanosoma cruzi [3] and in the data set on Trypanosoma cruzi [5] was 8.4 µM throughout. The figures for the K in data set [8] and in data set [9] were 3.15 10^-2/min and 1.01 10^-2/min, respectively.
For `CON(C)C(=O)CNC(=O)[C@H](Cc1ccccc1)NC(=O)OCc1ccccc1`, in the data set with Trypanosoma cruzi [5], the EC50 was greater than 100 µM. Moreover, the CC50 at 72 h in [6] was greater than 100 µM. The Ki at Cruzipain is 100 µM.
Take `CN(C#N)N(C)C(=O)[C@H](Cc1ccccc1)NC(=O)OCc1ccccc1`: the CC50 at 72 h in [1] was determined as 10.2 µM; in data set [6], 42 µM. Moreover, the selectivity ratio at 72 h was found to be 3.2 in [2] and 1.9 in data set [4]. Besides, the EC50 in the data set on Trypanosoma cruzi [3] is 3.2 µM; with Trypanosoma cruzi [5], 21.7 µM.
For the compound `N#CCNC(=O)[C@H](Cc1ccccc1)NC(=O)OCc1ccccc1`, the CC50 at 72 h in data set [1] and in data set [6] was greater than 100 µM each time. The values for the selectivity ratio at 72 h in data set [2] and in [4] were greater than 27.8 and 1.1, respectively. The figures for the EC50 in the data set on Trypanosoma cruzi [3] and with Trypanosoma cruzi [5] were 3.6 µM and greater than 100 µM, respectively.
For `CCOC(=O)/C=C/C1(NC(=O)[C@H](Cc2ccccc2)NC(=O)OCc2ccccc2)CC1`, in [4], the selectivity ratio at 72 h was greater than 1.2. The compound further came in with an EC50 in the data set with Trypanosoma cruzi [5] of 79.6 µM. Moreover, the CC50 at 72 h in data set [6] is greater than 100 µM.
In the data set on Trypanosoma cruzi [5], `CCN(CC)C(=O)/C=C/C1(NC(=O)[C@H](Cc2ccccc2)NC(=O)OCc2ccccc2)CC1` registered an EC50 greater than 100 µM. The CC50 at 72 h in data set [6] was greater than 100 µM.
Turning to `COC(=O)C1=C(C#N)NC(C)=C(C(=O)OC(C)C)C1c1cccc([N+](=O)[O-])c1` (configuration not stated) [NILVADIPINE], the K in data set [7] was 1.41 10^-2/min. In addition, the half-life at 2500 µM in [10] was greater than 5000 min.
On to `O=C(N[C@@H](Cc1ccccc1)C(=O)Nc1cnoc1)c1ccccc1`, for which, in [1], the CC50 at 72 h was greater than 100 µM. Moreover, the selectivity ratio at 72 h in [2] was greater than 16.6. It took 6 µM to reach a half-maximal effect in the data set on Trypanosoma cruzi [3] (EC50). At Cruzipain, this compound showed a Ki of 20 µM.
Take `O=CC1(NC(=O)[C@H](Cc2ccccc2)NC(=O)OCc2ccccc2)CC1` (Cbz-Phe-[Ac3c]-aldehyde): the half-life at 2500 µM in data set [11] is 22.2 min; in [10], 40 min. Also, the K in [12] was 1.73 10^-2/min; in data set [7], 3.12 10^-2/min. Further, the CC50 at 72 h in data set [1] is 3 µM; in data set [6], greater than 100 µM. For the same compound, the selectivity ratio at 72 h in data set [2] worked out at 58.4. The EC50 is 0.1 µM in the data set on Trypanosoma cruzi [3] and greater than 100 µM with Trypanosoma cruzi [5]. In addition, the “fold change (FC)” value in the data set on Trypanosoma cruzi [13] is listed as 10.
With `O=C(N[C@@H](Cc1c[nH]c2ccccc12)C(=O)Nc1cnoc1)c1ccccc1`, the CC50 at 72 h in data set [1] was greater than 100 µM. In addition, in [2], the selectivity ratio at 72 h was greater than 8.2. For the same compound, the EC50 with Trypanosoma cruzi [3] came out at 22.4 µM. For the same compound, at Cruzipain, the Ki was 10 µM.
